Test results published in ChEMBL document CHEMBL1151437, “Activity of a potent hepatitis C virus polymerase inhibitor in the chimpanzee model” (Antimicrob Agents Chemother, 2007).

How the values were obtained:
[1] = test system: Hepatitis C virus; test: Drug resistance, ratio of EC50 for HCV 1b strain N with NS5B polymerase C316Y mutation to EC50 for wild type HCV 1b strain N infected in chimpanzee measured on day 2; format: functional, Hepacivirus hominis, genotype 1b strain N
[2] = test system: Hepatitis C virus; test: Antiviral activity against HCV 1b strain N with NS5B polymerase C316Y mutation infected in chimpanzee measured on day 2; format: functional, organism-based, Hepacivirus hominis; conditions: genotype 1b strain N, 48 h
[3] = test system: Hepatitis C virus; test: Drug resistance, ratio of EC50 for HCV 1a H77 with NS5B polymerase Y448C mutation to EC50 for wild type HCV 1a H77 infected in chimpanzee measured on day 28; format: functional, Hepacivirus hominis, genotype 1a H77
[4] = Oral bioavailability in monkey at 5 mg/kg; format: ADME, organism-based, Macaca mulatta; conditions: rhesus monkey, in vivo
[5] = Tmax in dog at 5 mg/kg, po; format: ADME, organism-based, Canis lupus familiaris; set-up: dose 5 mg/kg, route oral; conditions: in vivo
In short: (§1)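 Rats, dogs and monkeys received one oral 5 mg/kg dose in polyethylene glycol 400. Serum was sampled at 0.3, 0.5, 1, 2, 4, 6, 9, 12 and 24 h. Plasma drug was extracted by acetonitrile protein precipitation with internal standard and quantified by LC-MS against spiked standards (peak-area ratio, linear regression). Limit of quantitation was about 20 ng/ml.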

[6] = test system: Hepatitis C virus; test: Drug resistance, ratio of EC50 for HCV 1b strain N with NS5B polymerase C316Y mutation to EC50 for wild type HCV 1b strain N infected in chimpanzee measured on day 11; format: functional, Hepacivirus hominis, genotype 1b strain N
[7] = Cmax in dog at 5 mg/kg, po; format: ADME, organism-based, Canis lupus familiaris; set-up: dose 5 mg/kg, route oral; conditions: in vivo; in short: as §1
[8] = test system: Hepatitis C virus; test: Drug resistance, ratio of EC50 for HCV 1a H77 with NS5B polymerase G554D mutation to EC50 for wild type HCV 1a H77 infected in chimpanzee measured on day 5; format: functional, Hepacivirus hominis, genotype 1a H77
[9] = test system: Hepatitis C virus; test: Drug resistance, ratio of EC50 for HCV 1a H77 with NS5B polymerase G554D mutation to EC50 for wild type HCV 1a H77 infected in chimpanzee measured on day 2; format: functional, Hepacivirus hominis, genotype 1a H77
[10] = Cmax in rat at 5 mg/kg, po; format: ADME, organism-based; set-up: dose 5 mg/kg, route oral; conditions: in vivo; in short: as §1
[11] = test system: Hepatitis C virus; test: Antiviral activity against HCV 1a H77 after 4 days by RT-PCR; format: functional, organism-based, Hepacivirus hominis; conditions: genotype 1a H77, 96 h
In short: (§2)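 Subgenomic replicon cells (genotype 1b strain N, or chimeric 1a H77/1b Con1) grown in DMEM with 10% FBS and 400 µg/ml G418. Next day, the medium was switched to 5% FBS with inhibitor in half-log dilutions. After 4 days, total RNA was extracted and replicon RNA copies were counted by TaqMan real-time RT-PCR. Potency came from the fall in copy number.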

[12] = test system: Hepatitis C virus; test: Antiviral activity against HCV 1b strain N after 4 days by RT-PCR in presence of 40% human serum; format: functional, organism-based, Hepacivirus hominis; conditions: genotype 1b strain N, 96 h
In short: (§3)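 They were exposed for 4 days to half-log inhibitor dilutions in medium with 5% FBS plus 40% human serum, to assess protein binding. Replicon RNA copy number was then measured by TaqMan real-time RT-PCR on extracted total RNA.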

[13] = test system: Hepatitis C virus; test: Antiviral activity against HCV 1b strain N with NS5B polymerase C316Y mutation infected in chimpanzee measured on day 5; format: functional, organism-based, Hepacivirus hominis; conditions: genotype 1b strain N, 120 h
[14] = test system: Hepatitis C virus; test: Ratio of EC50 for HCV 1a H77 in presence of 40% human serum to EC50 for HCV 1a H77 in absence of human serum; format: functional, Hepacivirus hominis, genotype 1a H77
In short: (§4)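 Cells carrying the subgenomic replicon (genotype 1b strain N, or chimeric 1a H77/1b Con1) were maintained in DMEM with 10% FBS and 400 µg/ml G418. The next day they were given medium with 5% FBS and half-log inhibitor dilutions, with or without 40% human serum, for 4 days. Replicon RNA copy number was measured by TaqMan RT-PCR.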

[15] = test system: Hepatitis C virus; test: Antiviral activity against wild type HCV 1b strain N infected in chimpanzee; format: functional, organism-based, Hepacivirus hominis; conditions: genotype 1b strain N
[16] = Half life in monkey at 5 mg/kg, po; format: ADME, organism-based, Macaca mulatta; set-up: dose 5 mg/kg, route oral; conditions: rhesus monkey, in vivo; in short: as §1
[17] = Cmax in HCV 1b strain N infected chimpanzee at 30 mg/kg, po BID for 14 days measured after 2 hrs of postdose; format: ADME, organism-based, Pan troglodytes; set-up: dose 30 mg/kg, route oral; conditions: in vivo
[18] = AUC in monkey at 5 mg/kg, po; format: ADME, organism-based, Macaca mulatta; set-up: dose 5 mg/kg, route oral; conditions: rhesus monkey, plasma; in short: as §1
[19] = Tmax in monkey at 5 mg/kg, po; format: ADME, organism-based, Macaca mulatta; set-up: dose 5 mg/kg, route oral; conditions: rhesus monkey, in vivo; in short: as §1
[20] = test system: Hepatitis C virus; test: Drug resistance, ratio of EC50 for HCV 1b strain N with NS5B polymerase C316Y mutation to EC50 for wild type HCV 1b strain N infected in chimpanzee measured on day 28; format: functional, Hepacivirus hominis, genotype 1b strain N
[21] = test system: Hepatitis C virus; test: Antiviral activity against HCV 1a H77 with NS5B polymerase Y448C mutation infected in chimpanzee measured on day 28; format: functional, organism-based, Hepacivirus hominis; conditions: genotype 1a H77, 672 h
[22] = Oral bioavailability in dog at 5 mg/kg; format: ADME, organism-based, Canis lupus familiaris; conditions: in vivo
[23] = Half life in dog at 5 mg/kg, po; format: ADME, organism-based, Canis lupus familiaris; set-up: dose 5 mg/kg, route oral; conditions: in vivo; in short: as §1
[24] = test system: Hepatitis C virus; test: Drug resistance, ratio of EC50 for HCV 1b strain N with NS5B polymerase C316Y mutation to EC50 for wild type HCV 1b strain N infected in chimpanzee measured on day 5; format: functional, Hepacivirus hominis, genotype 1b strain N
[25] = test system: Hepatitis C virus; test: Inhibition of HCV 1b strain N NS5B polymerase by [3H]UTP incorporation assay; set-up: species or system Hepatitis C virus subtype 1b
[26] = Cmax in HCV 1a H77 infected chimpanzee at 30 mg/kg, po BID for 14 days measured after 2 hrs of postdose; format: ADME, organism-based, Pan troglodytes; set-up: dose 30 mg/kg, route oral; conditions: in vivo
In short: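 Chimpanzees were dosed orally at 30 mg/kg BID for 14 days. Plasma drug was measured by LC-MS. For the genotype 1a animal, the value is the mean of three samples taken 2 h after the a.m. dose on days 2, 3 and 4.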

[27] = test system: Hepatitis C virus; test: Antiviral activity against HCV 1b strain N with NS5B polymerase C316Y mutation infected in chimpanzee measured on day 11; format: functional, organism-based, Hepacivirus hominis; conditions: genotype 1b strain N, 264 h
[28] = test system: Hepatitis C virus; test: Antiviral activity against HCV 1b strain N with NS5B polymerase C316Y mutation infected in chimpanzee measured on day 28; format: functional, organism-based, Hepacivirus hominis; conditions: genotype 1b strain N, 672 h
[29] = Cmax in monkey at 5 mg/kg, po; format: ADME, organism-based, Macaca mulatta; set-up: dose 5 mg/kg, route oral; conditions: rhesus monkey, in vivo; in short: as §1
[30] = test system: Hepatitis C virus; test: Ratio of EC50 for HCV 1b strain N in presence of 40% human serum to EC50 for HCV 1b strain N in absence of human serum; format: functional, Hepacivirus hominis, genotype 1b strain N; in short: as §4
[31] = AUC in rat at 5 mg/kg, po; format: ADME, organism-based; set-up: dose 5 mg/kg, route oral; conditions: plasma; in short: as §1
[32] = test system: Hepatitis C virus; test: Antiviral activity against HCV 1b strain N infected in chimpanzee assessed as reduction in viral load at 30 mg/kg, po BID for 14 days measured on day 2 postdosing; format: functional, Hepacivirus hominis, genotype 1b strain N
In short: (§5)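 One chimpanzee infected with genotype 1a and one with genotype 1b were dosed orally with 30 mg/kg BID for 14 days. Serum viral load was measured by TaqMan quantitative RT-PCR. A pretreatment serum sample (day 0) served as the baseline.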

[33] = test system: Hepatitis C virus; test: Drug resistance, ratio of EC50 for HCV 1a H77 with NS5B polymerase G554D mutation to EC50 for wild type HCV 1a H77 infected in chimpanzee measured on day 16; format: functional, Hepacivirus hominis, genotype 1a H77
[34] = test system: Hepatitis C virus; test: Antiviral activity against HCV 1a H77 with NS5B polymerase G554D mutation infected in chimpanzee measured on day 2; format: functional, organism-based, Hepacivirus hominis; conditions: genotype 1a H77, 48 h
[35] = test system: Hepatitis C virus; test: Antiviral activity against HCV 1a H77 infected in chimpanzee assessed as reduction in viral load at 30 mg/kg, po BID for 14 days measured on day 2 postdosing; format: functional, Hepacivirus hominis, genotype 1a H77; in short: as §5
[36] = test system: Hepatitis C virus; test: Antiviral activity against HCV 1a H77 with NS5B polymerase G554D mutation infected in chimpanzee measured on day 5; format: functional, organism-based, Hepacivirus hominis; conditions: genotype 1a H77, 120 h
[37] = Inhibition of HCV 1a H77 NS5B polymerase by [3H]UTP incorporation assay; set-up: species or system Hepatitis C virus (isolate H77)
[38] = Oral bioavailability in rat at 5 mg/kg; format: ADME, organism-based; conditions: in vivo
[39] = test system: Hepatitis C virus; test: Antiviral activity against HCV 1a H77 with NS5B polymerase G554D mutation infected in chimpanzee measured on day 16; format: functional, organism-based, Hepacivirus hominis; conditions: genotype 1a H77, 384 h
[40] = Half life in rat at 5 mg/kg, po; format: ADME, organism-based; set-up: dose 5 mg/kg, route oral; conditions: in vivo; in short: as §1
[41] = AUC in dog at 5 mg/kg, po; format: ADME, organism-based, Canis lupus familiaris; set-up: dose 5 mg/kg, route oral; conditions: plasma; in short: as §1
[42] = test system: Hepatitis C virus; test: Antiviral activity against HCV 1b strain N after 4 days by RT-PCR; format: functional, organism-based, Hepacivirus hominis; conditions: genotype 1b strain N, 96 h; in short: as §2
[43] = Tmax in rat at 5 mg/kg, po; format: ADME, organism-based; set-up: dose 5 mg/kg, route oral; conditions: in vivo; in short: as §1
[44] = test system: Hepatitis C virus; test: Antiviral activity against HCV 1a H77 after 4 days by RT-PCR in presence of 40% human serum; format: functional, organism-based, Hepacivirus hominis; conditions: genotype 1a H77, 96 h; in short: as §3

## CC(C)CC[C@@]1(C)C(=O)C(C2=NS(=O)(=O)c3cc(NS(C)(=O)=O)ccc3N2)=C(O)c2ccccc21
[1]
  fold change (FC): 28
[2]
  EC50: 25 nM
[3]
  fold change (FC): 2.3
[4]
  bioavailability: 15.2%
[5]
  Tmax: 0.4 h
[6]
  fold change (FC): 2000
[7]
  Cmax: 1.94 µg/mL
[8]
  fold change (FC): 1.3
[9]
  fold change (FC): 2.2
[10]
  Cmax: 0.31 µg/mL
[11]
  EC50: 11 nM
[12]
  EC50: 42 nM
[13]
  EC50: 1200 nM
[14]
  fold change (FC): 13
[15]
  EC50: 0.9 nM
[16]
  half-life: 1.9 h
[17]
  Cmax: 8.59 µg/mL
[18]
  AUC: 1.5 µg·h/mL
[19]
  Tmax: 2.7 h
[20]
  fold change (FC): 389
[21]
  EC50: 8.2 nM
[22]
  bioavailability: 89.3%
[23]
  half-life: 10.7 h
[24]
  fold change (FC): 1330
[25]
  IC50: 0.33 nM
[26]
  Cmax: 5.49 µg/mL
[27]
  EC50: 1800 nM
[28]
  EC50: 350 nM
[29]
  Cmax: 0.52 µg/mL
[30]
  fold change (FC): 15
[31]
  AUC: 3.3 µg·h/mL
[32]
  log10cfu: 2.5 /ml
[33]
  fold change (FC): 3.9
[34]
  EC50: 7.7 nM
[35]
  log10cfu: 1.4 /ml
[36]
  EC50: 4.5 nM
[37]
  IC50: 1.25 nM
[38]
  bioavailability: 62.7%
[39]
  EC50: 13.8 nM
[40]
  half-life: 7.6 h
[41]
  AUC: 10.5 µg·h/mL
[42]
  EC50: 3 nM
[43]
  Tmax: 4.2 h
[44]
  EC50: 143 nM

## COc1ccc2c(O[C@@H]3C[C@H]4C(=O)N[C@]5(C(=O)O)C[C@H]5/C=C\CCCCC[C@H](NC(=O)OC5CCCC5)C(=O)N4C3)cc(-c3csc(NC(C)C)n3)nc2c1 [CILUPREVIR]
[1]
  fold change (FC): 1
[2]
  EC50: 1.3 nM
[3]
  fold change (FC): 1.1
[6]
  fold change (FC): 0.8
[8]
  fold change (FC): 1
[9]
  fold change (FC): 0.9
[13]
  EC50: 1.3 nM
[15]
  EC50: 1.4 nM
[20]
  fold change (FC): 1
[21]
  EC50: 3.3 nM
[24]
  fold change (FC): 1.1
[27]
  EC50: 1.1 nM
[28]
  EC50: 1.3 nM
[33]
  fold change (FC): 0.9
[34]
  EC50: 2.7 nM
[36]
  EC50: 3.1 nM
[39]
  EC50: 2.8 nM
